Laboratory results reported in article PMC3529859 (Leukemia, 2012).

Legend:
Assay type in all cases: cell-based, human
[1] = system: KIT D816V+ primary bone marrow mast cells; details: 1 µM (1000 nM); 7 d; SCF 100 ng/ml; KIT D816V-positive patients n=5
Outline: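 Bone marrow mononuclear cells from patients with systemic mastocytosis (WHO criteria, IRB-approved protocol, informed consent), with KIT D816V status determined by PCR/RFLP. Cells were incubated with test compound at 0, 100 or 1000 nM in 0.1% DMSO for 7 d with SCF (100 ng/ml), then mast cell viability was assessed.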

[2] = system: SCF-enhanced degranulation of primary HuMCs; experiment: SCF-enhanced degranulation of HuMCs; details: Ag 0.1 ng/ml + SCF 10 ng/ml; up to 1000 nM
[3] = system: FcεRI-mediated degranulation of primary HuMCs; experiment: FcεRI-mediated degranulation of HuMCs; details: Ag 1 ng/ml; inhibition observed only at 1000 nM

Row | SMILES | reduction in the viability of mast cells [1] | effect on SCF-enhanced degranulation [2] | effect on FcεRI mediated mast cell degranulation [3]
1 | CO[C@@H]1[C@H](N(C)C(=O)c2ccccc2)C[C@H]2O[C@]1(C)n1c3ccccc3c3c4c(c5c6ccccc6n2c5c31)C(=O)NC4 [PKC 412] | 88% |  | 
2 | Cc1ccc(NC(=O)c2ccc(CN3CCN(C)CC3)cc2)cc1Nc1nccc(-c2cccnc2)n1 [imatinib] |  | inhibited SCF-enhanced degranulation at the highest concentration | minimal effects
